Screens deposited in PubChem BioAssay by several laboratories.
L major viab – reduces viability of Leishmania major promastigotes. resazurin fluorescence viability. inhibition, % at 10 µM. 200,000 tested, 9% active; in the data active = inhibition above about 50%;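 note: promastigotes grown with compound for 44 hours at 28 °C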
bCat nuc transl – modulators of beta-catenin nuclear translocation | HeLa beta-catenin nuclear translocation, immunofluorescence imaging | nuclear translocation activity, % at 5 µM | 190,000 tested, 0.3% active | AID 1665;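 active = nuclear translocation activity above 50% at 5 µM, with a well cell count of 50 or more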;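 note: per-cell ratio of nuclear to cytoplasmic median beta-catenin stain intensity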
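Test system: HeLa cells, endogenous beta-catenin; Compound: single 5 µM dose plus 0.02–20 µM confirmation series; Times: compound exposure 24 h at 37°C; Signal: fluorescence imaging of beta-catenin antibody stain plus DAPI; Read-out: % activation, nuclear-to-cytoplasmic median beta-catenin signal ratio per cell.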
BaF3 parental – counter-screen for JAK2V617F inhibitors: parental Ba/F3 viability inhibitors | 220,000 tested, 1.1% active | inhibition, % at 5.6 µM | CellTiter-Glo ATP luminescence | AID 1486;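 active = inhibition above a per-campaign cutoff, the mean inhibition of all tested compounds plus 3 SD, cut at about 27% in these data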
MT stabilizer – stabilizes microtubules in HeLa cells; HeLa tubulin immunostaining HCS, 24 h; share of cells brighter than vehicle mean+2SD; % tubulin-high responders, % at 10 µM; 200,000 tested, 0.83% active;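 active = plate Z-score above 3 for both tubulin-high and condensed-nucleus cell shares, with cell loss under 80%, at 10 µM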;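 note: anti alpha tubulin signal scored within the nucleus-defined area of each cell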
Ba/F3 V617F tox – lowers viability of Ba/F3 cells expressing EpoR and JAK2V617F; 220,000 tested, 1.1% active; ATP luminescence; inhibition, % at 5.6 µM;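 active = inhibition above the campaign mean plus 3 SD over all tested compounds, cut at about 24% in these data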;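 note: cytokine-independent growth of Ba/F3 cells driven by EpoR plus mutant JAK2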
APP transl inh – APP translation inhibition; 190,000 tested, 0.82% active; SH-SY5Y APP 5'UTR-luciferase reporter, luminescence; inhibition, % at 2 µM;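 active = inhibition above a set limit, derived from the sample mean plus 3 SD, cut at about 45% in these data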
Of the large screens only hits and unclear results are named; the others gave an inactive call. Hits are enriched below; roughly 9.6% of the tested compounds scored in any of these assays.

O=C(Nc1ccc(F)cc1)NC1(C(=O)NCc2ccco2)CCCCC1	L major viab 82.4
O=C(COc1cccc2ccccc12)NNC(=O)Nc1ccccc1	none
Cn1c(=O)c([N+](=O)[O-])c(Cl)c2ccccc21	APP transl inh 57 (no result: MT stabilizer)
Cc1cc(C(=O)N/N=C2\CC(=O)c3ccccc32)c(C)n1-c1ccccc1	L major viab 97.7
O=C(c1ccc2ccccc2c1)N1CCN(c2ccc(C(F)(F)F)cn2)CC1	L major viab 98 (no result: bCat nuc transl)
COc1ccc(-c2oc(NC(=O)CSc3ncn[nH]3)c(C#N)c2-c2ccc(OC)cc2)cc1	MT stabilizer 46.8
CCOC(=O)c1c(NC(=O)C2CCCN(S(=O)(=O)c3ccccc3)C2)sc2c1CCCC2 (centres undefined)	L major viab 81 (no result: bCat nuc transl)
COc1ccc(-c2csc(N(CC3CCCO3)C(=O)c3cccs3)n2)cc1 (centres undefined)	L major viab 82
N#Cc1cnn(-c2nc3sc4c(c3c(=O)[nH]2)CCCC4)c1N	L major viab 93.6
O=c1cc(-c2ccco2)oc2c1ccc1ccccc12	none
COc1ccc(C(=O)c2ccc(Cl)c([N+](=O)[O-])c2)cc1	L major viab 79.5, BaF3 parental 91.2, Ba/F3 V617F tox 91.4, APP transl inh 95.0 (no result: bCat nuc transl)
CC(C)NC(=O)C1CCN(C2CCN(C(=O)c3scc4c3CCCC4)CC2)CC1	L major viab 52
O=C(CNc1cc(S(=O)(=O)N2CCCC2)ccc1OCC(F)(F)F)Nc1cc(Cl)cc(Cl)c1	none
O=C(NNC(=O)C12CC3CC(CC(C3)C1)C2)c1cnccn1	L major viab 89 (no result: bCat nuc transl)
Oc1ccccc1CNc1nc2ccccc2n1CCN1CCCCC1	none
CCOC(=O)c1sc(NC(=O)Nc2ccc(Cl)cc2)cc1C	L major viab 89
COc1ccc(-n2cc(-c3ccccc3)[nH]c2=S)cc1	none
Cc1ccc(CONC(=O)c2ccc(OC(F)F)cc2)cc1	none
N/C(=N\OC(=O)/C=C/c1ccc(Br)cc1)c1ccccn1	L major viab 77
c1ccc(-c2c[n+]3c(n2-c2ccccc2)SCC3)cc1	BaF3 parental 61, Ba/F3 V617F tox 66 (no result: L major viab, MT stabilizer, APP transl inh)
CCCNC(=O)C1CCN(c2cc(-c3ccccc3)nc3ncnn23)CC1	none
Cc1ccc(-c2c(C)n([O-])c3c([n+]2=O)CCCCC3)cc1	none
CCc1c(C)c(C#N)c2nc3ccccc3n2c1Cl	L major viab 101, APP transl inh 95
O=C(C1CCN(Cc2cc(Cl)ccc2O)CC1)N1CCN(Cc2ccccc2)CC1	L major viab 100
CC(NC(=O)CCc1ccc(S(=O)(=O)NC2CCCCC2)cc1)c1ccccc1 (centres undefined)	L major viab 96
O=C(NCCc1csc(-c2cccnc2)n1)c1ccco1	BaF3 parental 96
CCCCn1cnc2cc(C)c(C)cc21	none
CO/N=C/C(C#N)=C/c1cc(C(=O)c2ccccc2)cn1C	none
COc1ccc(CCN=c2c([N+](=O)[O-])nn(-c3cccc(C)c3)n2O)cc1OC	none
Cc1cnc(NC(=O)c2nn(C)cc2[N+](=O)[O-])s1	none
COc1ccc(OCC(=O)Nc2ccc(S(=O)(=O)N3CCOCC3)cc2)cc1	none
C=C(C)[C@@H]1CC=C(CN2CCC(CCOC)(C(=O)OCC)CC2)CC1	L major viab 78.6
COc1ccccc1N1CCN(C(=O)CCCn2nc(C)c([N+](=O)[O-])c2C)CC1	none
COc1cc(NC(=O)COc2ccc(Br)cc2)ccc1NC(=O)C(C)C	none
O=C(NCCN1CCOCC1)c1ccccc1-c1ccccc1	none
CCC(c1nnnn1CCc1ccccc1)N(Cc1ccco1)Cc1cc2cc(C)cc(C)c2[nH]c1=O (centres undefined)	L major viab 90
CC1=CC(=O)C(C(C)C)=C/C1=N/OS(=O)(=O)c1ccccc1	BaF3 parental 104, Ba/F3 V617F tox 99 (no result: L major viab, MT stabilizer, APP transl inh)
O=C(CNC(=S)N(Cc1ccccc1)Cc1ccccc1F)NCCc1ccc(Cl)cc1	L major viab 98
